Measured values: ChEMBL document CHEMBL1152595, “Synthesis and biological evaluation of 2,3,4-triarylbenzopyran derivatives as SERM and therapeutic agent for breast cancer” (Bioorg Med Chem, 2009)

How the values were obtained:
Rattus norvegicus [1] = test: Estrogenic antagonistic activity in bilaterally ovariectomized Sprague-Dawley rat assessed as inhibition of ethynylesterol-induced uterine weight at 10 mg/kg, po once daily for 3 days measured on day 31 of age; type: functional
Outline: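 Antagonism read as uterine fresh weight in rats given compound orally at 10 mg/kg/day alongside 17α-ethynylestradiol (0.02 mg/kg/day); inhibition expressed relative to the ethynylestradiol-only group; means ± SEM, at least six animals per group.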

MCF7 = test: Antiproliferative activity against human MCF7 cells after 48 hrs by MTT assay; type: functional, cell-based
Outline: (§1)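 MTT assay: cells seeded at 1 × 10^4 per well in DMEM with 10% FBS, left 24 h at 37 °C in CO2; compounds diluted in medium added alongside vehicle control for 48 h; MTT (5 mg/mL) added for 4 h, formazan dissolved in DMSO, absorbance read at 540 nm; IC50 in µM.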

HEK293 = test: Antiproliferative activity against human HEK293 cells after 48 hrs by MTT assay; type: cell-based; details: HEK293, 48 h; outline: as §1
MDA-MB-231 = test: Antiproliferative activity against human MDA-MB-231 cells after 48 hrs by MTT assay; type: functional, cell-based; outline: as §1
Rattus norvegicus [2] = test: Estrogenic agonistic activity in bilaterally ovariectomized Sprague-Dawley rat assessed as uterine weight gain at 10 mg/kg, po once daily for three days measured on day 31 of age; type: functional
Outline: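 Immature rats dosed orally once daily for three consecutive days; vehicle-only group as control. Autopsy 24 h after last dose on day 31 of age: vaginal smear taken, uterus excised, blotted and weighed fresh. Vaginal opening, vaginal epithelial cornification and uterine weight increase scored; gain expressed as percent of vehicle control; means ± SEM, at least six per group.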

[3] = Homo sapiens, MCF7, 48 h, read-out: IC50
[4] = Homo sapiens, MDA-MB-231, 48 h, read-out: IC50

Row | IC50 (MCF7; mcf7) | IC50 (MDA-MB-231; mda-mb-231) | IC50 (MCF7; [3]) [µM] | IC50 (MDA-MB-231; [4]) [µM] | SMILES | inhibition in vivo at 10 mg/kg (Rattus norvegicus [1]) [%] | IC50 (HEK293) [µM] | Activity (Rattus norvegicus [2]) [%]
1 | Not Active | Not Active | – | – | CC(=O)Oc1ccc([C@@H]2Oc3ccccc3[C@H](c3ccc(O)cc3)[C@H]2c2ccccc2)cc1 | 4.2 | > 100 | 105.18
2 | – | – | 11 | 5.61 | CC(=O)Oc1ccc([C@@H]2Oc3ccccc3[C@H](c3ccc(OCCCN(C)C)cc3)[C@H]2c2ccccc2)cc1 | 58.4 | 14 | 117.2
3 | Not Active | Not Active | – | – | CC(=O)Oc1ccc([C@@H]2Oc3ccccc3[C@H](c3ccc(OCCN(C(C)C)C(C)C)cc3)[C@H]2c2ccccc2)cc1 | 73.9 | – | 146.6
4 | – | – | 18.4 | 17.8 | Oc1ccc([C@@H]2Oc3ccccc3[C@H](c3ccc(OCCN4CCCC4)cc3)[C@H]2c2ccccc2)cc1 | 69.2 | 36.3 | 11.25
5 | – | Not Active | 11.7 | – | CCN(CC)CCOc1ccc([C@H]2c3ccccc3O[C@@H](c3ccc(OC(C)=O)cc3)[C@@H]2c2ccccc2)cc1 | 59.3 | 16.1 | 41.2
6 | Not Active | Not Active | – | – | O=C1c2ccccc2O[C@@H](c2ccc(OCCN3CCCC3)cc2)[C@@H]1c1ccccc1 | 45.4 | 34 | 13.17
7 | – | – | 7.79 | 8.65 | Oc1ccc([C@@H]2Oc3ccccc3[C@H](c3ccc(OCCN4CCCCC4)cc3)[C@H]2c2ccccc2)cc1 | 51.5 | 38.3 | 28.2
8 | Not Active | Not Active | – | – | OC1c2ccccc2O[C@@H](c2ccc(OCCN3CCCC3)cc2)[C@@H]1c1ccccc1 (some centres undefined) | 29 | – | 124.5
9 | Not Active | Not Active | – | – | Oc1ccc([C@H]2c3ccccc3O[C@@H](c3ccc(O)cc3)[C@@H]2c2ccccc2)cc1 | 21.2 | > 500 | 142.9
10 | – | – | 16.8 | 14 | CC(=O)Oc1ccc([C@@H]2Oc3ccccc3[C@H](c3ccc(OCCN4CCCCC4)cc3)[C@H]2c2ccccc2)cc1 | 51.4 | 29.8 | 171.4
11 | Not Active | Not Active | – | – | CC(=O)Oc1ccc([C@@H]2Oc3ccccc3[C@H](c3ccc(OCCN4CCCCCC4)cc3)[C@H]2c2ccccc2)cc1 | 30.6 | 88.6 | 108.3
12 | – | – | 6.97 | 7.48 | CC(C)N(CCOc1ccc([C@H]2c3ccccc3O[C@@H](c3ccc(O)cc3)[C@@H]2c2ccccc2)cc1)C(C)C | 69 | 20.5 | 225
13 | – | – | – | – | COc1ccc2c(c1)OC(C)(C)C(c1ccccc1)C2c1ccc(OCCN2CCCC2)cc1 (centres undefined) [ORMELOXIFENE] | 77.9 | – | 164.3
14 | – | – | 7.65 | 9.86 | CC/C(=C(\c1ccccc1)c1ccc(OCCN(C)C)cc1)c1ccccc1 [TAMOXIFEN] | 27.4 | – | 208.8
